# Laboratory results reported in article PMC3835402 (Molecular bioSystems, 2010).
# Entries after “also recorded” stand apart in the source; their conditions may differ.
# Legend:
# [1] = biological target: T1, endogenous ER-α (Homo sapiens, UniProt P03372); experiment: ER degradation in MCF7 cells by western blotting; assay type: cell-based; conditions: western blot; for ER level on treatment with 13 and the proteasome inhibitor epoxomicin: Fig. 4A
# T1 sequence (P03372 1-595): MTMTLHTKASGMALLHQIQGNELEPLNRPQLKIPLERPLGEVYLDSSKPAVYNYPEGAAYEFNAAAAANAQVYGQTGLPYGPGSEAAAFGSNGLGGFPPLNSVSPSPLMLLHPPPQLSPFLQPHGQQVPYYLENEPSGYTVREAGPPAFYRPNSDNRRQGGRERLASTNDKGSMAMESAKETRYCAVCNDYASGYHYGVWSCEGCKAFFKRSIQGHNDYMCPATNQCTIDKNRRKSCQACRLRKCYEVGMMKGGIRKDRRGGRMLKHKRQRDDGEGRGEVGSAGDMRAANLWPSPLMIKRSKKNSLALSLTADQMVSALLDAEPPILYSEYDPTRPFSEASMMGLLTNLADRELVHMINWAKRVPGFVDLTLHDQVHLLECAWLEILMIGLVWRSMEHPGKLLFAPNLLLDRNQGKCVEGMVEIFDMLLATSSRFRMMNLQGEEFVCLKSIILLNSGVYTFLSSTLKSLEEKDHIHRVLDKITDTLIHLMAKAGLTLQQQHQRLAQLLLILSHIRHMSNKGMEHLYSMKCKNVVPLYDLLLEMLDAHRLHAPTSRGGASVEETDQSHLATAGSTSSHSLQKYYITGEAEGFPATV
# [2] = biological target: T2, ER (Homo sapiens, UniProt P03372); experiment: ER immunofluorescence in MCF7 cells; assay type: cell-based; conditions: ER green, DAPI blue, compared to controls, Fig. 4C
# T2 sequence (P03372 1-595): T1 sequence (P03372 1-595)
# Summary of the method: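 MCF7 on ethanol/UV-sterilized coverslips, attached 24 h, then kept in phenol-red-free RPMI with 5% charcoal/dextran FBS. Test compound diluted in that medium, applied as for the western blots. Fixed in 4% PFA, permeabilized with 0.2% Triton X. Blocked in 10% goat serum/0.1% BSA in PBST. Anti-ER 1 h at 37°C, then Alexa Fluor 488 secondary 30 min. DAPI mount, inverted fluorescence microscopy.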
# [3] = tested on: MCF7 cells; experiment: Cell viability assay by MTS; assay type: cell-based, human; conditions: 48 hour treatment, Fig. 5B
# Summary of the method: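 MCF7 seeded at 5 × 10³ cells in RPMI 1640 with 10% FBS overnight, then switched to 5% charcoal-dextran FBS RPMI for 24 h before dosing. Test compound was added in DMSO vehicle for 48 h. Viability was read by MTS (CellTiter 96 AQueous One) absorbance at 490 nm. IC50 was fitted by nonlinear sigmoid dose-response regression from at least triplicate results.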
molecule,measurement,setting,value
-Leu-Ala-Pro^OH-Tyr-Ile-OBzl [compound 12],"ER degradation, dependence on the hydroxyproline residue (pVHL recognition)",[1]; Fig. 4B (text says Fig 4C),effectively causes ER degradation
-Leu-Ala-Pro^OH-Tyr-Ile-OBzl [compound 15],ER degradation at the highest concentration examined,"[1]; 50 μM, 48 hour treatment, Fig. 3B",all PROTACs but 15 showed significant ER degradation
-Leu-Ala-Nle-Leu-Tyr-Ile-OBzl [compound 17],ER level by immunofluorescence,[2],does not cause ER degradation
"CC[C@H](C)[C@H](NC(=O)[C@H]([C@@H](C)CC)N(C)C(C)=O)C(=O)N[C@H](C(=O)N[C@@H](CC(C)C)C(=O)[C@@]1(C)CO1)[C@@H](C)O [epoxomicin, reference compound]",ER level on treatment with 13 and the proteasome inhibitor epoxomicin,[1],accumulation of the ER
same,ER level by immunofluorescence,[2],causes the accumulation of the ER
-Leu-Ala-Pro^OH-Tyr-Ile-OBzl [compound 13],"time-dependent ER degradation, treated once","[1]; between 48 and 72 hours, Fig. 3D",stable between 48 and 72 hours
same,ER level on treatment with 13 and the proteasome inhibitor epoxomicin,[1],proteasome-dependent
same,ER degradation at even lower doses,[1]; data not shown,degraded the ER most effectively
same,inhibition of proliferation of MCF7 cells,[3],best efficacy; also recorded: most effective
